These results are taken from ChEMBL document CHEMBL1128245, “Dual-acting thromboxane receptor antagonist/synthase inhibitors: synthesis and biological properties of [2-substituted-4-(3-pyridyl)-1,3-dioxan-5-yl] alkenoic acids” (J Med Chem, 1995).

A value given as a limit tells only on which side of the number the result lay.

For experiment [1], the target named is T1, Prostacyclin synthase (Homo sapiens, UniProt Q16647).
T1 sequence (Q16647 whole entry): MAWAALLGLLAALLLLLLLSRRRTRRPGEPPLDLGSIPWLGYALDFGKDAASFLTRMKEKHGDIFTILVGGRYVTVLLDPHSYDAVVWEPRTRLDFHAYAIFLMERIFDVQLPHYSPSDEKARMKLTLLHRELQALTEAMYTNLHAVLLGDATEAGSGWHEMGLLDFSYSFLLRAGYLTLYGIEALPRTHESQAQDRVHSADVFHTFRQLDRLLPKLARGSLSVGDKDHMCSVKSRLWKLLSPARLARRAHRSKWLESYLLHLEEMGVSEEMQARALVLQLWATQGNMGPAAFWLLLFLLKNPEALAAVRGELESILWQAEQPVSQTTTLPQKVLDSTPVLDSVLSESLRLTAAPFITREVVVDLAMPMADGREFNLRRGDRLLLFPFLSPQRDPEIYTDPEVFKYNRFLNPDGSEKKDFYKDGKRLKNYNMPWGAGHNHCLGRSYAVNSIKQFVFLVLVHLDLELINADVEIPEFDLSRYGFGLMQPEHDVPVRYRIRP
Description: In vitro inhibition of Prostaglandin I2 synthase in cultured human endothelial cells.

In experiment [2] the test system is Rattus norvegicus. Kind of experiment: Ex vivo TXA2 ([…]) antagonist activity was determined for U-46,619 induced aggregation (dose ratio) after 3 hr of oral dosing (10 mg/kg) in the rat. Type of experiment: functional. Summed up:
(§1)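 Conscious rats (n = 6) dosed by oral gavage, then anesthetized and bled from the abdominal aorta at 1, 3 or 5 h. Platelet-rich plasma aggregated with U46619 before and after dosing to give a U46619 dose ratio. ">" values mark the maximum dose ratio achievable at the top U46619 concentration (1 × 10^-4 M).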

Experiment [3] deals with Rattus norvegicus. Kind of experiment: Ex vivo […] (TXA2 synthase) inhibitory activity after 5 hr of oral dosing (10 mg/kg) in the rat. Type of experiment: functional. Summed up:
(§2)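 Rats (n = 6) gavaged, anesthetized, aortic blood taken at 1, 3 or 5 h after dosing. A blood aliquot was challenged with collagen and TXB2 measured by radioimmunoassay; expressed as % inhibition of TXA2 synthase (±SEM).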

Experiment [4] concerns Rattus norvegicus. Description: Ex vivo TXA2 ([…]) antagonist activity was determined for U-46,619 induced aggregation (dose ratio) after 1 hr of oral dosing (10 mg/kg) in the rat. Format: functional. A digest of the protocol: as §1
Experiment [5] relates to Rattus norvegicus. Kind of experiment: Ex vivo […] (TXA2 synthase) inhibitory activity after 1 hr of oral dosing (10 mg/kg) in the rat. Type of experiment: functional. A digest of the protocol: as §2
For experiment [6], the target named is T2, Thromboxane-A synthase (Homo sapiens, UniProt P24557).
T2 sequence (P24557 whole entry): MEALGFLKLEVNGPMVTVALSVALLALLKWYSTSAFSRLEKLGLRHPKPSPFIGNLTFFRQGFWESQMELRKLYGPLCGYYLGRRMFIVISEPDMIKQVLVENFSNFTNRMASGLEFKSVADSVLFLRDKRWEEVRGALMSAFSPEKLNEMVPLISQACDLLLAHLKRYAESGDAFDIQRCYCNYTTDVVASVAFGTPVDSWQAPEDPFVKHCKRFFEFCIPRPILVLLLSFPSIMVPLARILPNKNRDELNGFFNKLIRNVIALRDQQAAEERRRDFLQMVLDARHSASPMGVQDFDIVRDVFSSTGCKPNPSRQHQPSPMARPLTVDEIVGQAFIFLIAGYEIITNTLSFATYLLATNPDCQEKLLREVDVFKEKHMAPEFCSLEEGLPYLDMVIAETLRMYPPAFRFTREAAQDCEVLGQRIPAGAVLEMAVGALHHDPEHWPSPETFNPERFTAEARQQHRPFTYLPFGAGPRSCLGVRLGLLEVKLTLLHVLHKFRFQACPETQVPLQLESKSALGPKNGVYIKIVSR
Kind of experiment: In vitro Inhibition of thromboxane synthase from human blood platelet microsomes. Summed up: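 Human blood platelet microsomes incubated with [1-14C]arachidonic acid with or without inhibitor. Conversion to labeled thromboxane B2 quantified radiochromatographically. n = 2.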

For experiment [7], the system named is Rattus norvegicus. Kind of experiment: Ex vivo TXA2 ([…]) antagonist activity was determined for U-46,619 induced aggregation (dose ratio) after 5 hr of oral dosing (10 mg/kg) in the rat. Format: functional. Summed up: as §1
Experiment [8] is filed under the species Homo sapiens. Kind of experiment: In vitro inhibition of U-46,619-induced aggregation of unwashed human platelets. Format: functional. As to conditions: for Kb: Homo sapiens, read-out: pA2 (converted). A digest of the protocol:
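Citrated (3.2%) human venous blood spun at 200g for 10 min. Platelet-rich plasma aggregated with U46619 with or without several antagonist concentrations.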

In experiment [9] the test system is Rattus norvegicus. Description: Ex vivo […] (TXA2 synthase) inhibitory activity after 3 hr of oral dosing (10 mg/kg) in the rat. Format: functional. A digest of the protocol:
as §2

In experiment [10] the test system is Thromboxane-A synthase (Canis familiaris). Kind of experiment: Ex vivo […] (TXA2 synthase) inhibitory activity after 8 hr of oral dosing (1 mg/kg) in the dog. The conditions noted are these: Canis lupus familiaris.
Experiment [11] has the same test system. Description: Ex vivo […] (TXA2 synthase) inhibitory activity after 24 hr of oral dosing (1 mg/kg) in the dog. As to conditions: Canis lupus familiaris.
Experiment [12] has the same test system. Description: Ex vivo […] (TXA2 synthase) inhibitory activity after 5 hr of oral dosing (1 mg/kg) in the dog. As to conditions: Canis lupus familiaris.

One may read the IC50 as the concentration needed to halve the response being measured. One may read the Inhibition as how much of the control response was suppressed. High values mean a response far below the control, low ones a response near the control. For orientation: pA2 means a measure of antagonist potency on a negative log scale. High values mean higher antagonist potency, low ones lower antagonist potency. As usually defined, the inhibition is the relative decrease from the control value, in per cent. Lower therefore signals a response near the control.

Take `CC(C)(Oc1ccccc1[N+](=O)[O-])C1OCC(C/C=C\CCC(=O)O)C(c2cccnc2)O1` (stereo not drawn): the IC50 in experiment [1] is under 1 µM; in experiment [6], under 10 nM. Besides, the Antagonist activity is 9 in experiment [2], over 57 in experiment [4] and 3 in [7]. The Inhibition in experiment [3] is listed as 63.2%; in [5], 85.5%; in experiment [9], 75.8%. In addition, the Kb in [8] was 11.2 nM.

As to `CC(C)(Cc1ccc(F)cc1)C1OCC(C/C=C\CCC(=O)O)C(c2cccnc2)O1` (stereo not drawn), the IC50 in experiment [1] was determined as 2 µM; in experiment [6] it was 45 nM. Further, in [8], the Kb is 89.1 nM.

With `O=C(O)CC/C=C\CC1COC(c2ccc(Cl)cc2Cl)OC1c1cccnc1` (stereo not drawn), the IC50 turned out to be 2.5 µM in [1] and 42 nM in [6]. In experiment [8], the Kb was 891 nM.

As to `Cc1ccc(OC(C)(C)C2OCC(C/C=C\CCC(=O)O)C(c3cccnc3)O2)cc1` (stereo not drawn), the figures for the IC50 in experiment [1] and in experiment [6] were 25 µM and 360 nM, respectively. Further, the Kb in experiment [8] was 631 nM.

As to `CC(C)(Cc1ccc(F)cc1C#N)C1OCC(C/C=C\CCC(=O)O)C(c2cccnc2)O1` (stereo not drawn), the IC50 in [1] was 7 µM; in [6], under 10 nM. Also, in experiment [8], the Kb was 2.19 nM.

As for `CC(C)(Oc1ccc(Br)cc1)C1OCC(C/C=C\CCC(=O)O)C(c2cccnc2)O1` (stereo in doubt; 7p), the IC50 in experiment [1] was under 1 µM; in experiment [6], over 10000 nM. In [8], this compound came in with a pA2 of 5.61.

On to `CC(C)(Oc1ccc(Br)cc1)C1OCC(C/C=C\CCC(=O)O)C(c2cccnc2)O1` (stereo in doubt; 7b), for which the IC50 in [1] was 3.4 µM; in [6], 51 nM. In addition, the pA2 in [8] is on record as 6.42.

As to `CSc1ccc(OC(C)(C)C2OCC(C/C=C\CCC(=O)O)C(c3cccnc3)O2)cc1` (stereo not drawn), the half-maximal inhibitory concentration (IC50) in experiment [1] was found to be 32 µM; in [6] it was 39 nM. Further, the Kb in experiment [8] was 372 nM.

As to `N#Cc1ccccc1C1OCC(C/C=C\CCC(=O)O)C(c2cccnc2)O1` (stereo not drawn), the IC50 in [1] is over 100 µM; in experiment [6], 54 nM. Further, the inhibition turned out to be 84% in [10], 82.6% in [11] and 91% in experiment [12]. Moreover, in experiment [8], the Kb was 245 nM.

Turning to `Cc1cccc(C#N)c1OC(C)(C)C1OCC(C/C=C\CCC(=O)O)C(c2cccnc2)O1` (stereo not drawn), the IC50 in experiment [1] stood at 60 µM; in experiment [6], 90 nM. Besides, the Kb in experiment [8] is 25.1 nM.

Turning to `CC(C)(Oc1ccc(F)cc1)C1OCC(C/C=C\CCC(=O)O)C(c2cccnc2)O1` (stereo not drawn), the figures for the 50% inhibitory concentration (IC50) in [1] and in experiment [6] were 2 µM and 51 nM, respectively. Besides, the Antagonist activity in experiment [2] amounted to 4; in experiment [4], 6; in experiment [7], 4. Besides, the Inhibition stood at 83% in experiment [3], 93.2% in [5] and 80% in [9]. Moreover, the Kb in experiment [8] is 120 nM.
